A3A deaminase = APOBEC3A ssDNA deaminase inhibitors, primary screen, selectivity assay for APOBEC3G inhibitor project, biochemical, FAM/TAMRA oligo cleavage fluorescence; DNA dC->dU-editing enzyme APOBEC-3A (Homo sapiens), P31941; recombinant A3A, FAM/TAMRA ssDNA deamination fluorescence; inhibition, % at 20 µM; 330,000 compounds, 0.41% hits;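 active = at least 40% inhibition at 20 µM here, with at most 30% in a related deaminase screen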;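 note: plate controls were A3A with DMSO for no effect and wells lacking A3A enzyme for full effect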
Target sequence (P31941 whole entry, looked up): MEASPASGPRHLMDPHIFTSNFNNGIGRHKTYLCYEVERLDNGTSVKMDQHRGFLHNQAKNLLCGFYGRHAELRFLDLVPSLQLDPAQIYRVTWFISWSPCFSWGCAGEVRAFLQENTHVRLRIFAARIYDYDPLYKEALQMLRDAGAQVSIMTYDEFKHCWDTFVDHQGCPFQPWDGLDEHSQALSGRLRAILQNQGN
PfG6PD inh = PfG6PD enzyme inhibitors, primary screen, biochemical, fluorescence intensity, uHTS. PfGluPho enzyme, NADPH resazurin-diaphorase fluorescence. AID 504690, 2011. glucose-6-phosphate dehydrogenase-6-phosphogluconolactonase (Plasmodium falciparum 3D7). inhibition, % at 20 µM. 350,000 compounds, 0.78% hits;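 active = inhibition reaching at least a set limit at 20 µM in the primary screen, cut at about 59% in these data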;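 note: 0% = DMSO wells with substrate and 100% = DMSO wells lacking glucose-6-phosphate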
PfM18AAP inh = PfM18AAP inhibitors, malaria aminopeptidase, primary screen, biochemical, QFRET, recombinant enzyme; AID 1822, 2009; M18 aspartyl aminopeptidase (Plasmodium falciparum 3D7); H-Glu-NHMec fluorogenic cleavage; 290,000 compounds, 1.2% hits; inhibition, % at 7.35 µM;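 active = inhibition above the campaign mean inhibition over all tested compounds plus 3 SD, cut at about 28% in these data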;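 note: 0% = plate median of test compound wells and 100% = 2 mM ZnCl2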
A3G deaminase = APOBEC3G DNA deaminase inhibitors, primary screen, biochemical, fluorescence, single-stranded DNA substrate, uHTS; inhibition, % at 20 µM; 330,000 compounds, 0.28% hits; recombinant A3G, ssDNA deamination FAM/TAMRA fluorescence; AID 493012, 2011; DNA dC->dU-editing enzyme APOBEC-3G (Homo sapiens), Q9HC16;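 active = inhibition of at least 40% at 20 µM, with no more than 30% in the related APOBEC3A deaminase screen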;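 note: plate controls were DMSO wells with A3G for no effect and wells lacking A3G enzyme for full effect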
SUMO HTRF inh = inhibitors of in vitro SUMOylation cascade, primary screen, biochemical, HTRF, uHTS. 290,000 compounds, 0.36% hits. HTRF SUMOylation assay, SAE1/SAE2 + UBC9. inhibition, % at 35 µM. AID 2006, 2009. SUMO-conjugating enzyme UBC9 (Homo sapiens), P63279; in the data active = inhibition above about 50%, passing the limit was not always enough
Target sequence (P63279 whole entry, looked up): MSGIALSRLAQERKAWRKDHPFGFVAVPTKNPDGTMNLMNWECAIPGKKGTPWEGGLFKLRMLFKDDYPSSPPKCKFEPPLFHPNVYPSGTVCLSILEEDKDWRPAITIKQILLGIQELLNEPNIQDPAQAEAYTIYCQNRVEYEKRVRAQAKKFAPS
HKDC1 inhibitor = HKDC1 hexokinase inhibitors, primary screen, biochemical, fluorescence, uHTS; 340,000 compounds, 0.16% hits; inhibition, % at 20 µM; AID 493160, 2011; recombinant HKDC1, G6PDH/diaphorase resazurin coupled fluorescence;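 active = inhibition above about 35% when tested at 20 µM, limit read from the data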;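 note: plate controls were DMSO wells with enzyme for no effect and DMSO wells lacking enzyme for full effect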
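Test system: HK5 enzyme. Quantity: 5 µg/mL HK5 final. Reagent: glucose and ATP substrates. Schedule: 90 min reaction incubation at room temperature, dark. Technique: resazurin-to-resorufin fluorescence via G6PDH and diaphorase coupling, 525/613 nm. Control set: DMSO wells with and without enzyme mix.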
An asterisk follows results filed as active; . = no result shown. This is a sample that favours compounds with a hit; in the whole collection about 2.4% have one here.

SMILES | A3A deaminase | PfG6PD inh | PfM18AAP inh | A3G deaminase | SUMO HTRF inh | HKDC1 inhibitor
CCOc1ccccc1NC(=S)N1CCN(c2ccc(O)cc2)CC1 | -2 | 38 | 30* | -5 | 8 | 4
Cc1ccc(NC(=S)NNC(C)(C)C)cc1 | -3 | 18 | -3 | -3 | -4 | -7
CCCCn1c(NC(=O)c2ccco2)c(S(=O)(=O)c2ccc(C)cc2)c2nc3ccccc3nc21 | . | 2 | -6 | . | 100* | 8
O=C(NNC(=O)c1sc2ccccc2c1Cl)Nc1ccc(Cl)cc1 | -1 | -18 | -3 | -2 | 52* | -6
C#CCOCCOCCOCCNc1nc(N2CCN(C(=O)CCCCCCCCCCNC(=O)[C@H](CO)n3cc(CCCCCN)nn3)CC2)nc(N2CCN(C(=O)CCCCCCCCCCNC(=O)[C@H](CCCN=C(N)N)n3cc(C[C@@H](C)CC)nn3)CC2)n1 | -24 | . | . | 1 | . | .
CC(C)C(=O)N(c1cc2sc(=O)oc2c2ccccc12)S(=O)(=O)c1cccs1 | -4 | 74* | -37 | 14 | 12 | 45*
Cc1ccc([C@@H]2CC(=O)[C@@H]3CN(S(=O)(=O)c4ccc(C)cc4)[C@H](c4cccc5ccccc45)C[C@@H]3N2S(=O)(=O)c2ccc(Cl)cc2)cc1 | . | 10 | . | . | . | .
CC(C)CC1Nc2ccc(C(=O)NCc3ccc4c(c3)OCO4)cc2NC1=O (stereo not given) | -4 | -17 | 29* | -11 | 2 | 5
Cc1ccc(CSc2nnc(-c3ccccc3N)c(=O)[nH]2)cc1 | -1 | -27 | 0 | -6 | 17 | -1
Cc1ccccc1NC(=O)CSc1nnc(-c2ccco2)c(-c2ccco2)n1 | 83 | 33 | 14 | 64 | 65* | 15
Cc1nnc(NC(=O)CSc2nnc(-c3ccco3)o2)s1 | -2 | 0 | 29* | -5 | 10 | -2
Cc1ccc(-c2csc3nc(C(C)C)oc(=O)c23)c(C)c1 | -7 | -7 | -11 | -4 | -10 | 2
N#CCC(=O)N/N=C/c1ccc(OCc2ccccc2)cc1 | 6 | -5 | 30* | -3 | 6 | -7
CCCc1c(C)nc2ccccc2c1SCCC#N | 0 | 19 | 11 | -3 | 15 | -12
Cc1ccc(S(=O)(=O)NCc2ccccc2)cc1C(=O)N1CC(C)CC(C)C1 (stereo not given) | 1 | -4 | . | -9 | . | -3
CN(C)S(=O)(=O)c1cccc(NC(=O)c2cc(-c3cccs3)nn2-c2ccccc2)c1 | -3 | 4 | 1 | -4 | -20 | -7
Cc1ccccc1C(=O)NNc1ccc(-c2csnn2)cc1 | 0 | 22 | 30* | -8 | 12 | 0
Cc1cc[n+](-c2[nH]c(=O)sc2/C=N/NC([S-])=Nc2ccccc2)cc1 | 0 | 29 | 31* | -9 | -7 | 2
COc1ccc(CNC(=O)C(C)n2nc(C)c3c(C)n(-c4ccc(C)cc4)nc3c2=O)cc1 (stereo not given) | -2 | -3 | -6 | -1 | 16 | -5
CCN(CC)c1ccc(NC(=O)c2ccc(NC(=O)C3CCCO3)cc2)c(C)c1 (stereo not given) | . | 0 | 31* | . | 14 | -3
COc1cc(/C=C2\SC(N)=NC2=O)cc(Cl)c1O | -4 | 23 | 2 | -4 | -11 | 16
O=C(COc1ccc(/C=C2/NC(=O)NC2=O)cc1)Nc1ccc(F)cc1 | -2 | 3 | -3 | -1 | 17 | -4
Cc1cc(/C=N/NC(N)=S)c(O)c(/C=N/NC(N)=S)c1 | -43 | -19 | 45* | -76 | 35 | -15
Cc1cc(-c2n[nH]c(=S)n2/N=C/c2cc([N+](=O)[O-])ccc2Cl)n[nH]1 | . | 46 | 18 | . | 7 | -1
Cc1cc(=O)n2[nH]cc(C(=O)O)c2n1 | 1 | -2 | 29* | -6 | 10 | 1
SMILES | A3A deaminase | PfG6PD inh | PfM18AAP inh | A3G deaminase | SUMO HTRF inh | HKDC1 inhibitor
Cc1cc(C(=O)CSc2nnc(-c3cccs3)n2Cc2ccccc2)c(C)n1C | -5 | -9 | 0 | -9 | 21 | 1
O=C(COC(=O)c1cc(NS(=O)(=O)c2cccs2)ccc1O)Nc1cc(Cl)ccc1Cl | 8 | -1 | 4 | 0 | 69* | -5
CC1OC(CC(=O)O)CC2=C1C(=O)c1c(O)cccc1C2=O (stereo not given) | . | 131* | . | . | . | 31
CCCCn1c(=O)[nH]c2nc3cc(N)ccc3nc2c1=O | . | 38 | 1 | . | 98* | 17
FC(F)(F)c1cc(CCN2CCNC[C@@H]2c2ccccc2)cc(C(F)(F)F)c1 | 2 | 6 | . | 2 | . | 1
O=C(Nc1ccccn1)c1ccc(C(=O)Nc2ccccn2)cc1 | -2 | -12 | 5 | -2 | 5 | 3
CC(C(=O)N(C)C1CCS(=O)(=O)C1)N1C(=O)/C(=C/c2ccco2)SC1=S (stereo not given) | 24 | 19 | 31* | 1 | 13 | 7
Cn1nc([N+](=O)[O-])nc1N1CCN(c2ccc(F)cc2)CC1 | 3 | 25 | 28* | 5 | 12 | -7
O=c1[nH]c(Nc2ccccc2)cc2ccccc12 | 0 | 5 | 9 | 0 | 84* | 13
O=c1cc(-c2ccc(Cl)cc2)oc(=O)[nH]1 | 2 | -10 | -15 | 11 | 18 | -4
O=C(/C=C/c1cccc(Cl)c1)c1ccc([N+](=O)[O-])o1 | 3 | 97* | . | -12 | . | 61*
C#Cc1ccc([C@@H]2C=C(C(=O)N3CCN(Cc4ccc5c(c4)OCO5)CC3)O[C@H](OCC)[C@H]2CCCO)cc1 | 0 | -10 | -9 | -2 | 24 | -2
COc1cc(/C=N/NC(=O)NC2CCCCC2)cc(OC)c1O | 5 | 27 | 29* | -3 | 16 | 0
O=C1C(Cl)=C(Nc2ccccc2O)C(=O)N1c1ccccc1 | -4 | 44 | 46* | -3 | 6 | 10
O=S(=O)(Nc1nc2ccccc2s1)c1ccc(Br)s1 | -1 | -11 | -1 | 0 | -1 | -2
CC(=O)C(C(C)=O)C1(O)C(=O)c2ccccc2C1=O | -2 | -17 | -1 | -5 | 94* | -6
CCN(C(C)=O)c1nc(CSc2nnc(NC(C)C)s2)cs1 | 0 | 10 | -10 | -5 | 23 | -4
O=C(C1=C[C@@H]2[C@H]3C(=O)N(c4ccccc4Cl)C(=O)[C@H]3[C@@H](C(=O)c3ccc(Cl)cc3)N2C=C1)c1ccccc1 | -8 | . | 8 | -6 | 6 | .

Screening data from PubChem.
